Results as given in ChEMBL document CHEMBL1130234 (J Med Chem, 1997).
pIC50: −log10 of the molar value.

Legend:
[1] = Partition coefficient (logP); type: physicochemical; conditions: octanol/water
HaCaT [2] = test: Antiproliferative (inhibition of cell growth) activity against HaCaT cells (human keratinocyte line); type: functional, cell-based
Method in brief: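 HaCaT human keratinocytes treated for 48 h. Proliferation assessed by directly counting dispersed cells under a phase-contrast microscope; N = 3, significance versus control at P < 0.01.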

HaCaT [3] = test: Cytotoxic activity (2 uM) was measured by the amount of LDH (mU) release in HaCaT cells.; type: functional, Homo sapiens
Method in brief: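 HaCaT cells exposed to test compound at 2 μM; LDH activity (mU) released into the culture medium measured and compared with vehicle control; N = 3.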

[4] = target: T1, Arachidonate 5-lipoxygenase (Bos taurus, UniProt Q9BEG3); test: 5-LO inhibitory activity was determined by inhibition of LTB4 biosynthesis in bovine polymorphonuclear leukocytes (PMNL); type: functional, cell-based
T1 sequence (Q9BEG3 whole entry): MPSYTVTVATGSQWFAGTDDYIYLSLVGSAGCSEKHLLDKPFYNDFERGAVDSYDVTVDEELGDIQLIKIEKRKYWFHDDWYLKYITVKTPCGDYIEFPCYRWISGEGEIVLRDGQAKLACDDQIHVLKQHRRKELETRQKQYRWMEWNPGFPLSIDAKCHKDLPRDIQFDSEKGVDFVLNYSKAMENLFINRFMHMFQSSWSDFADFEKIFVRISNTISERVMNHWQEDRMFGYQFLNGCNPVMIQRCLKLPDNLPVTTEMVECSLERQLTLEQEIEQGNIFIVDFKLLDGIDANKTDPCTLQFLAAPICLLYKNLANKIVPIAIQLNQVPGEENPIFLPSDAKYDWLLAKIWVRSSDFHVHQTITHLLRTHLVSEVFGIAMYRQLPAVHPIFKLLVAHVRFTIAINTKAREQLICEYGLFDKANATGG
Method in brief: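 LTB4 biosynthesis measured in bovine polymorphonuclear leukocytes, with NDGA as the standard inhibitor; N = 3 or more, significance versus control at P < 0.01.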

[5] = Antioxidant potential was assessed from reducing activity against 2,2,di-phenyl-1-picrylhydrazyl.

| SMILES | logP [1] | pIC50 (HaCaT [2]) | LDH (HaCaT [3]) [mU] | pIC50 [4] | kDPPH [5] [M⁻¹ s⁻¹] |
| --- | --- | --- | --- | --- | --- |
| O=C1c2ccccc2Cc2cccc(O)c21 | 3.99 | < 5.30 | 170 | 4.89 | 9.6 |
| O=C1c2c(O)cccc2C(Cc2ccccc2)c2cccc(O)c21 | 4.5 | < 5.30 | 135 | < 4.52 | < 2 |
| COC(=O)c1cc(O)c2c(c1)Cc1cccc(O)c1C2=O | 4.54 | 6.15 | 340 | < 4.52 | > 100 |
| O=C1c2cccc(O)c2Cc2cccc(O)c21 | 3.51 | 5.37 | 191 |  | 13.5 |
| Cc1cc(O)c2c(=O)c3c(O)cc(O)c4c5c(O)cc(O)c6c(=O)c7c(O)cc(C)c8c1c2c(c34)c(c78)c65 [HYPERICIN] | 5.02 | 5.77 | 159 | < 4.52 | 3.66 |
| COc1cccc2c1C(=O)c1c(O)cccc1C2 | 3.44 | 5.51 | 179 |  | 4.6 |
| Nc1cccc2c1C(=O)c1ccccc1C2 | 2.45 | < 5.30 |  | 4.55 | 50.5 |
| O=CC1c2cccc(O)c2C(=O)c2c(O)cccc21 | 2.79 | 5.72 | 124 |  | < 2 |
| Nc1cccc2c1Cc1ccccc1C2=O | 2.46 | < 5.30 |  | 4.70 | 15.3 |
| O=C1c2c(O)cccc2C(C2c3cccc(O)c3C(=O)c3c(O)cccc32)c2cccc(O)c21 | 5.01 | 6.22 | 263 | < 4.52 | < 1 |
| CCC(=O)c1ccc2c(c1O)C(=O)c1c(O)cccc1C2 | 4.59 | 5.48 |  |  | > 100 |
| O=C1c2c(O)cccc2C(OCc2ccccc2)c2cccc(O)c21 | 4.25 | 5.42 |  | < 4.52 |  |
| O=C1c2cccc(Cl)c2Cc2c(Cl)cccc21 | 5.05 | 5.68 |  |  | 3.4 |
| N=C1c2c(O)cccc2Cc2cccc(O)c21 | 4.72 | 6.30 | 137 | < 4.52 | 2.7 |
| CN(C)C=C1c2cccc(O)c2C(=O)c2c(O)cccc21 | 3.18 | 5.68 |  | 4.68 | 16.2 |
| c1ccc2c(c1)Cc1ccccc1C2 | 4.06 | < 5.30 |  | < 4.52 |  |
| O=C(c1ccccc1O)c1ccccc1O [2,2'-DIHYDROXYBENZPHENONE] | 2.66 | < 5.30 |  | < 4.52 | 2.1 |
| O=C1c2ccccc2Cc2ccc(O)c(O)c21 | 3.19 | 5.72 |  | 5.40 | 41.5 |
| O=C1c2c(O)cccc2Cc2cc(CO)cc(O)c21 | 3.37 | 6.15 | 376 | 4.52 | 20.1 |
| Cc1cc(O)c2c(c1)Cc1cc(O)cc(O)c1C2=O [EMODIN ANTHRONE] | 3.9 | < 5.30 | 114 |  | 21.4 |
| CCC1c2cccc(O)c2C(=O)c2c(O)cccc21 | 4.37 | < 5.30 | 161 | < 4.52 | < 2 |
| O=C1C=CC(=O)c2c(O)ccc(O)c21 [NAPHTHAZALIN] | 3.7 | 6.15 | 247 |  | 41.5 |

| SMILES | logP [1] | pIC50 (HaCaT [2]) | LDH (HaCaT [3]) [mU] | pIC50 [4] | kDPPH [5] [M⁻¹ s⁻¹] |
| --- | --- | --- | --- | --- | --- |
| O=C1c2c(O)cccc2C(SCc2ccccc2)c2cccc(O)c21 | 4.87 |  |  | < 4.52 | > 100 |
| O=C1c2c(O)cccc2C(C(=O)c2ccccc2)c2cccc(O)c21 | 3.81 | < 5.30 |  |  |  |
| O=C1c2c(O)cccc2C([C@@H]2O[C@H](CO)[C@@H](O)[C@H](O)[C@H]2O)c2cc(CO)cc(O)c21 (some centres not stated) [ALOIN] | 1.83 | < 5.30 |  | < 4.52 | < 2 |
| COc1cccc2c1C(=O)c1c(cccc1OC)C2 | 3.88 | < 5.30 | 144 | < 4.52 |  |
| O=Cc1ccc2c(c1O)C(=O)c1c(O)cccc1C2 | 4.06 | < 5.30 |  | 5.22 | > 100 |
| COC1c2cccc(O)c2C(=O)c2c(O)cccc21 | 3.96 | 5.96 | 146 | < 4.52 |  |
| O=C1c2c(O)cccc2C(Br)c2cccc(O)c21 | 3.94 | < 5.30 |  | < 4.52 | 12.7 |
| O=C1c2c(Cl)cccc2Cc2cccc(Cl)c21 | 3.51 | < 5.30 |  | 5.40 | < 2 |
| CC(C)=CCc1c(C)cc(O)c2c1Cc1c(CC=C(C)C)c(O)cc(O)c1C2=O | 6.56 | < 5.30 |  | 4.60 | 8.2 |
| CCSC1c2cccc(O)c2C(=O)c2c(O)cccc21 | 2.97 |  |  | < 4.52 | > 100 |
| c1ccc2cc3ccccc3cc2c1 |  | < 5.30 | 131 | < 4.52 |  |
| O=C1c2cccc(OCc3ccccc3)c2Cc2c(OCc3ccccc3)cccc21 | 5.73 | < 5.30 |  |  | 3.2 |
| N#Cc1ccc2c(c1O)C(=O)c1c(O)cccc1C2 | 3.16 | 5.38 |  | 5.10 | > 100 |
| O=C1c2c(O)cccc2Cc2cccc(O)c21 [ANTHRALIN] |  |  | 294 |  | 24.2 |
| O=C1c2c(O)cccc2C(O)c2cccc(O)c21 | 2.91 | < 5.30 |  | < 4.52 | < 2 |
| O=C1C=CC(=O)c2c(O)cccc21 [JUGLONE] |  | 6.10 | 384 | 4.77 | 6.6 |
| O=C(O)c1cc(O)c2c(c1)Cc1cccc(O)c1C2=O | 2.96 | < 5.30 |  | 5.52 | > 100 |
| Oc1cccc(O)c1O [PYROGALLOL] | 1.19 | < 5.30 |  | 5.40 | > 100 |
| CC(C)=CCc1c(C)c(CC=C(C)C)c2c(c1O)C(=O)c1c(O)cc(O)c(CC=C(C)C)c1C2 [HARUNGANOL B] | 8.01 | < 5.30 |  | < 4.52 | 3.1 |
| O=C(c1ccccc1)c1cccc2c1C(=O)c1c(O)cccc1C2 | 3.99 | 5.37 |  | 4.57 | 39.6 |
| COc1cccc2c1Cc1c(O)cccc1C2=O | 2.6 | < 5.30 | 141 |  | < 2 |
| CCCCc1ccc2c(c1O)C(=O)c1c(O)cccc1C2 | 5.89 | < 5.30 |  | < 4.52 | 6.5 |
